Measured values of several laboratories.
Each line is one published result; the experiments were not run side by side.
Effect on: cell growth or viability

Compound	cell line	assay	conditions	IC50
CC(C)C(=O)SCCCCCCC(=O)Nc1nc(-c2ccccc2)cs1	CAL-27	–	72 h	1.15 µM
O=C1CCCCC1C1C2C=CC=CC1/C(=C/c1ccccc1)C2 (stereo not drawn)	K562	flow cytometry	–	0.059 µM
COc1cc(Nc2nccc(-c3cnn4nc(OC)ccc34)n2)cc(C(F)(F)F)c1	SCLC-21H	ATP luminescence	–	0.36 µM
CCCCc1ccc2[nH]c(NC(=O)OC)nc2c1	GTL 16	CCK-8	72 h	0.284 µM
COc1ccc(-c2cnc3c(n2)CCCC3)cc1Cl	MCF-10A	–	48 h	35.7 µM
COc1cccc2c1C(=O)c1c(O)c3c(c(O)c1C2=O)C[C@@](O)(C(=O)CO)C[C@@H]3O[C@H]1C[C@H](N)[C@H](O)[C@H](C)O1	MCF-10A	–	48 h	77 µM
COc1cc(OC)c(/C=C/S(=O)(=O)Nc2ccc(OC)c(N)c2)c(OC)c1	N417	trypan blue	96 h	0.004 µM
N#Cc1ccc(COC[C@H]2O[C@@H](n3c(NCc4ccc(Cl)c(Cl)c4)nc4c(N)ncnc43)[C@H](O)[C@@H]2O)cc1	CAL-27	–	72 h	> 20 µM
O=C(c1cc(Cl)c(Cl)[nH]1)c1c(O)ccc(C(c2csc(-c3ccccc3O)n2)c2ccc(O)c(C(=O)c3cc(Cl)c(Cl)[nH]3)c2O)c1O	MDCK	MTT	72 h	67 µg/mL
CN(C)CC[C@@H](c1ccc(Cl)cc1)c1ccccn1	CAL-27	–	72 h	> 20 µM
CCOc1cccc(-c2cnc3c(n2)CCCC3)c1	MCF-10A	–	48 h	30.9 µM
C[C@H]1[C@@H](O)O[C@@H]2O[C@@]3(C)CC[C@H]4[C@H](C)CC[C@@H]1[C@@]24OO3	MCF-10A	CCK-8	48 h	44.4 µM
Clc1ccc2c(c1)N=C(N1CCNCC1)c1ccccc1N2	CAL-27	–	72 h	> 20 µM
COc1cc(C2Oc3cc([C@H]4Oc5cc(O)cc(O)c5C(=O)[C@@H]4O)ccc3OC2CO)ccc1O (stereo partly drawn)	SNU-423	CCK-8	72 h	18.8 µM
CCCCOc1cccc(-c2cnc3c(n2)CCCC3)c1	MCF-10A	–	48 h	> 50 µM
COc1ccc(CCN(C)CCc2ccc(OC)c(OC)c2)cc1OC	CAL-27	–	72 h	> 20 µM
CCN1CCN(Cc2ccc(Nc3ncc(F)c(-c4cc(F)c5nc(C)n(C(C)C)c5c4)n3)nc2)CC1	4T1	CCK-8	–	> 2 µM
O=C(NC(=S)NCc1ccc(CNC(=S)NC(=O)c2ccc3ccccc3c2)cc1)c1ccc2ccccc2c1	MCF-10A	–	48 h	91.4 µM
COc1nc(SC)nc(OC)c1C(=O)/C=C/[c-]1cccc1.[Fe+2].c1cc[cH-]c1	4T1	MTT	72 h	214 µM
CC(=O)O[C@@]12CO[C@@H]1C[C@H](O)[C@@]1(C)C(=O)[C@H](O)C3=C(C)[C@@H](OC(=O)[C@H](O)[C@@H](NC(=O)OC(C)(C)C)c4ccccc4)C[C@@](O)([C@@H](OC(=O)c4ccccc4)[C@H]21)C3(C)C	4T1	CCK-8	72 h	0.118 µM
c1ccc(-c2cnc3c(n2)CCCC3)cc1	MCF-10A	–	48 h	> 50 µM
C=C1CC[C@@H]2[C@](C)(CO)[C@H](O)CC[C@@]2(C)[C@@H]1C/C=C1/C(=O)OC[C@H]1O	VCaP	CCK-8	72 h	20.4 µM
CC(C)C[C@H](NC(=O)[C@H](Cc1ccccc1)NC(=O)c1cnccn1)B(O)O	P31-FUJ	ATP luminescence	–	0.0051 µM
O=C(O)c1cc(/N=N/c2ccc(S(=O)(=O)Nc3ccccn3)cc2)ccc1O	VCaP	CCK-8	72 h	> 30 µM
O=C1Nc2ccc(Cl)cc2[C@@](C#CC2CC2)(C(F)(F)F)O1	CAL-27	–	72 h	> 20 µM
COc1ccc(-c2cnc3c(n2)CCCC3)nc1	MCF-10A	–	48 h	> 50 µM
S=C(NN=Cc1ccc(Cl)s1)Nc1ccccc1	CRFK	–	–	10.1 µM
CC(C)c1cccc(C(C)C)c1-n1c(Cl)c(Cl)n(-c2c(C(C)C)cccc2C(C)C)c1=[Se]	HCT-15	MTT	72 h	14.2 µM
Nc1nc(Nc2ccccc2)nc2c1ncn2[C@@H]1O[C@H](CO)[C@@H](O)[C@H]1O	CAL-27	–	72 h	> 20 µM
Cc1cc(NC(=O)c2cccc3cc(-c4cccc5[nH]nc(N)c45)ccc23)ccc1F	GL261	CCK-8	72 h	> 20 µM
